The values that follow come from PMC2765488 (Journal of medicinal chemistry, 2009).

Data set [1] is classed as physicochemical. The essentials:
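Capacity factors from analytical reversed-phase HPLC retention times (diphenyl column; 0.1% TFA water/acetonitrile; linear 20–100% B over 40 min, 20 min re-equilibration). […] Linear logD–retention correlation gave calculated logD.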

The nature of data set [2]: Mouse pain assay following i.p. administration. Conditions: unpublished results of the authors. In kind it is in vivo.
Data set [3] relates to 6 Hz corneal stimulation limbic seizure. Conditions: cited from earlier work; for Anticonvulsant activity, mice protected/tested, 15' / Anticonvulsant activity, mice protected/tested, 30' / Anticonvulsant activity, mice protected/tested, 1h / Anticonvulsant activity, mice protected/tested, 2h / Anticonvulsant activity, mice protected/tested, 4h: 6 Hz, 32 mA, 4 mg/kg i.p.; for Anticonvulsant activity, mice protected/tested, 15': 15 min after administration; for Anticonvulsant activity, mice protected/tested, 30': 30 min after administration; for Anticonvulsant activity, mice protected/tested, 1h: 1 h after administration; for Anticonvulsant activity, mice protected/tested, 2h: 2 h after administration; for Anticonvulsant activity, mice protected/tested, 4h: 4 h after administration.

For data set [4] the following is noted: CD, in the presence of 50% v/v 2,2,2-trifluoroethanol; cited from earlier work.
The conditions of data set [5]: buffered 25% rat blood serum, 37 °C; cited from earlier work.
A further data set has as its system human serum albumin. To be noted: higher affinity of C8 versus C14; cited from earlier work.

With `CCCCCCCC(=O)NCCCC[C@H](NC(=O)[C@H](CCCCN)NC(=O)[C@H](CCCCN)NC(=O)[C@@H]1CCCN1C(=O)CNC(=O)[C@H](CC(C)C)NC(=O)[C@H](CC(C)C)NC(=O)[C@H](Cc1ccc(O)cc1)NC(=O)CNC(=O)[C@H](C)NC(=O)[C@H](CO)NC(=O)[C@H](CC(N)=O)NC(=O)[C@H](CC(C)C)NC(=O)[C@@H](NC(=O)[C@H](Cc1c[nH]c2ccccc12)NC(=O)CNC)[C@@H](C)O)C(=O)N[C@@H](CCCCN)C(N)=O` [Gal-B2-C8], the chromatographic logD in data set [1] amounted to 0.78.
Regarding `CCCCCCCCCCCCCCCC(=O)NCCCC[C@H](NC(=O)[C@H](CCCCN)NC(=O)[C@H](CCCCN)NC(=O)[C@@H]1CCCN1C(=O)CNC(=O)[C@H](CC(C)C)NC(=O)[C@H](CC(C)C)NC(=O)[C@H](Cc1ccc(O)cc1)NC(=O)CNC(=O)[C@H](C)NC(=O)[C@H](CO)NC(=O)[C@H](CC(N)=O)NC(=O)[C@H](CC(C)C)NC(=O)[C@@H](NC(=O)[C@H](Cc1c[nH]c2ccccc12)NC(=O)CNC)[C@@H](C)O)C(=O)N[C@@H](CCCCN)C(N)=O` [Gal-B2], in data set [2], the analgesic activity result is “comparable analgesic activities”. In data set [3], the “Anticonvulsant activity, mice protected/tested, 15'” value is 3/4; the “Anticonvulsant activity, mice protected/tested, 30'” value is given as 4/4; the “Anticonvulsant activity, mice protected/tested, 1h” value is recorded as 4/4; the “Anticonvulsant activity, mice protected/tested, 2h” value is 4/4. Also, the “Anticonvulsant activity, mice protected/tested, 4h” value in data set [3] is recorded as 0/4. The “anticonvulsant ED50” value in data set [3] (i.p., 6 Hz pharmacoresistant model of epilepsy) is on record as 0.8 mg/kg. For the same compound, the α-helix content in data set [4] was 23%.
For Gal(1-16): unmodified Gal(1-16) analog, in data set [5], the “half-time in 25% rat serum” value is reported as 7.8 min.
In data set [1], `CCCCCCCCCCCCCCCCCC(=O)NCCCC[C@H](NC(=O)[C@H](CCCCN)NC(=O)[C@H](CCCCN)NC(=O)[C@@H]1CCCN1C(=O)CNC(=O)[C@H](CC(C)C)NC(=O)[C@H](CC(C)C)NC(=O)[C@H](Cc1ccc(O)cc1)NC(=O)CNC(=O)[C@H](C)NC(=O)[C@H](CO)NC(=O)[C@H](CC(N)=O)NC(=O)[C@H](CC(C)C)NC(=O)[C@@H](NC(=O)[C@H](Cc1c[nH]c2ccccc12)NC(=O)CNC)[C@@H](C)O)C(=O)N[C@@H](CCCCN)C(N)=O` [Gal-B2-C18] gave a chromatographic logD of 1.35.
Consider “(Sar)WTLNSAGYLLGPKKKK [Gal-(K)4, reference compound]”, for which, in data set [3], the “Anticonvulsant activity, mice protected/tested, 15'” value is 0/4; the “Anticonvulsant activity, mice protected/tested, 30'” value was 3/4; the “Anticonvulsant activity, mice protected/tested, 1h” value is reported as 1/3; the “Anticonvulsant activity, mice protected/tested, 2h” value is 0/3. In addition, the “Anticonvulsant activity, mice protected/tested, 4h” value in data set [3] is on record as 0/4. Further, the α-helix content in data set [4] was 14%.
`CCCCCCCC(=O)O` [octanoic acid]: in the data set on human serum albumin, the “affinity to human serum albumin compared to the C14 (myristic acid)” value is recorded as 11 fold.
